pIC50: −log10 of the molar value. Active and inactive are the calls of the source. The calls are words filed in the database; no cut-off is given here.
Key:
[1] = tested on: MCF7; experiment: Cytotoxicity against human MCF7 cells after 48 hrs by MTT assay; assay type: functional, cell-based; details: MCF7, 48 h
Method in brief: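 MCF-7 cells were grown overnight, then treated continuously for 48 h with compounds in DMEM containing 10% FBS. After two PBS washes, cells got 0.5 mg/ml MTT in serum-free DMEM for 4 h. Formazan was solubilized in DMSO and OD read at 570 nm.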

[2] = tested on: HepG2; experiment: Cytotoxicity against human HepG2 cells after 48 hrs by MTT assay; assay type: functional, cell-based; details: HepG2, 48 h
Method in brief: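 HepG2 kept in MEM with 10% FBS and 1% penicillin/streptomycin at 37 °C, 5% CO2. After overnight growth, cells were exposed continuously to compounds for 48 h in MEM with 10% FBS. They were then PBS-washed and given 0.5 mg/ml MTT in serum-free DMEM for 4 h. Formazan was dissolved in DMSO and read at 570 nm.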

[3] = Cytotoxicity against human SH-SY5Y cells after 48 hrs by MTT assay; assay type: functional, cell-based
Method in brief: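 SH-SY5Y, after overnight growth, were exposed continuously to compounds for 48 h in DMEM with 10% FBS. Then PBS washes, 4 h with 0.5 mg/ml MTT in serum-free DMEM, DMSO solubilization of formazan, and OD at 570 nm.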

[4] = tested on: HepG2; experiment: Cytotoxicity against human HepG2 cells at 1 uM after 48 hrs by MTT assay; assay type: functional, cell-based
Method in brief: (§1)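 After overnight plating, HepG2 cells (maintained in MEM/10% FBS/1% pen-strep, 37 °C, 5% CO2) were treated at a fixed compound concentration for 48 h in MEM plus 10% FBS. MTT was 0.5 mg/ml in serum-free DMEM for 4 h after PBS washes, with formazan taken up in DMSO. Absorbance at 570 nm gave percent proliferation inhibition, part of a dose-response series.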

[5] = tested on: MCF7; experiment: Cytotoxicity against human MCF7 cells at 1 uM after 48 hrs by MTT assay; assay type: functional, cell-based
Method in brief: (§2)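 Percent proliferation inhibition of MCF-7 at a single concentration, taken from a dose-response series. Cells were plated overnight, then compound-treated for 48 h in DMEM + 10% FBS. They were washed with PBS and incubated 4 h with 0.5 mg/ml MTT in serum-free DMEM. Formazan was dissolved in DMSO and read at 570 nm.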

[6] = Cytotoxicity against human SH-SY5Y cells at 1 uM after 48 hrs by MTT assay; assay type: functional
Method in brief: (§3)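 SH-SY5Y cells were grown overnight and treated for 48 h at the stated concentration in DMEM/10% FBS, as part of a dose-response series. After PBS washes, cells were incubated 4 h with 0.5 mg/ml MTT in serum-free DMEM. Formazan was dissolved in DMSO and read at 570 nm to give inhibition rate.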

[7] = tested on: HepG2; experiment: Cytotoxicity against human HepG2 cells at 10 uM after 48 hrs by MTT assay; assay type: functional, cell-based; method in brief: as §1
[8] = tested on: SH-SY5Y; experiment: Cytotoxicity against human SH-SY5Y cells at 10 uM after 48 hrs by MTT assay; assay type: functional, cell-based; method in brief: as §3
[9] = tested on: MCF7; experiment: Cytotoxicity against human MCF7 cells at 10 uM after 48 hrs by MTT assay; assay type: functional, cell-based; method in brief: as §2
[10] = Cytotoxicity against human SH-SY5Y cells at 5 uM after 48 hrs by MTT assay; assay type: functional; method in brief: as §3
[11] = tested on: MCF7; experiment: Cytotoxicity against human MCF7 cells at 5 uM after 48 hrs by MTT assay; assay type: functional; details: MCF7, 48 h; method in brief: as §2
[12] = tested on: HepG2; experiment: Cytotoxicity against human HepG2 cells at 5 uM after 48 hrs by MTT assay; assay type: functional; details: HepG2, 48 h; method in brief: as §1

| SMILES | pIC50 [1] | pIC50 [2] | pIC50 [3] | other results |
| --- | --- | --- | --- | --- |
| FC(F)(Cl)C(F)(Cl)CCSc1nc2ccccc2s1 (stereo unspecified) | < 3.92 | < 3.92 | < 3.92 | – |
| [O-][S+](CCC(F)=C(F)F)c1ncc(-c2ccncc2)s1 (stereo unspecified) | < 3.92 | < 3.92 | < 3.92 | – |
| O=S(=O)(CCC(F)=C(F)F)c1nc2ccc(OC(F)F)cc2[nH]1 | < 3.92 | < 3.92 | < 3.92 | – |
| [O-][S+](CCC(F)=C(F)F)c1nc2ccccc2[nH]1 (stereo unspecified) | < 3.92 | < 3.92 | < 3.92 | – |
| c1ccc2sc(SN(C3CCCCC3)C3CCCCC3)nc2c1 | < 3.92 | < 3.92 | 4.16 | – |
| FC(F)=C(F)CCSc1nc2ccccc2[nH]1 | < 3.92 | < 3.92 | < 3.92 | – |
| [O-][S+](CCC(F)=C(F)F)c1nc2ccccc2s1 (stereo unspecified) | 5.07 | 5.33 | 5.15 | – |
| Cn1c(SCCC(F)=C(F)F)nc(-c2ccncc2)cc1=O | < 3.92 | < 3.92 | < 3.92 | – |
| [O-][S+](CCC(F)=C(F)F)c1nccs1 (stereo unspecified) | < 3.92 | < 3.92 | < 3.92 | – |
| O=S(=O)(CCC(F)=C(F)F)c1nc2ccccc2[nH]1 | < 3.92 | < 3.92 | < 3.92 | – |
| O=S(=O)(CCC(F)(Cl)C(F)(F)Cl)c1nc2ccccc2s1 (stereo unspecified) | 5.00 | 5.35 | 5.35 | – |
| CC(=C(C#N)C#N)c1nccs1 | 3.96 | 3.98 | 4.16 | – |
| FC(F)(Cl)C(F)(Cl)CCSc1nc2ccc(Cl)cc2s1 (stereo unspecified) | < 3.92 | < 3.92 | < 3.92 | – |
| FC(F)=C(F)CCSc1nc2ccccc2o1 | < 3.92 | < 3.92 | < 3.92 | – |
| N#CC(C#N)(CCC(F)=C(F)F)Cc1nccs1 | < 3.92 | < 3.92 | < 3.92 | – |
| c1ccc2sc(SNC3CCCCC3)nc2c1 | 4.05 | 4.26 | < 3.92 | – |
| FC(F)=C(F)CCSc1nc2ccc(OC(F)F)cc2[nH]1 | < 3.92 | < 3.92 | < 3.92 | – |
| CC(c1nccs1)C(C#N)(C#N)CCC(F)=C(F)F (stereo unspecified) | < 3.92 | < 3.92 | < 3.92 | – |
| O=S(=O)(CCC(F)=C(F)F)c1nccs1 | < 3.92 | < 3.92 | < 3.92 | – |
| c1ccc2sc(SSc3nc4ccccc4s3)nc2c1 [BENZOTHIAZYL DISULFIDE] | < 3.92 | < 3.92 | < 3.92 | – |

| SMILES | pIC50 [1] | pIC50 [2] | pIC50 [3] | other results |
| --- | --- | --- | --- | --- |
| [O-][S+](CCC(F)(Cl)C(F)(F)Cl)c1nc2ccc(Cl)cc2s1 (stereo unspecified) | 4.91 | 5.16 | 5.68 | inhibition [4]: inactive; inhibition [5]: inactive; inhibition at 1 µM [6]: 50% |
| FC(F)=C(F)CCSc1ccccn1 | < 3.92 | < 3.92 | < 3.92 | – |
| O=S(=O)(CCC(F)=C(F)F)c1ncc(-c2ccncc2)s1 | < 3.92 | < 3.92 | < 3.92 | – |
| N#CC(C#N)=Cc1nccs1 | < 3.92 | < 3.92 | < 3.92 | – |
| O=S(=O)(CCC(F)(Cl)C(F)(F)Cl)c1nc2ccc(Cl)cc2s1 (stereo unspecified) | 5.08 | 5.21 | 5.22 | – |
| O=S(=O)(CCC(F)=C(F)F)c1nc2ccccc2s1 | 5.14 | 5.43 | 5.58 | inhibition [4]: inactive; inhibition [5]: inactive; inhibition at 1 µM [6]: 50% |
| N#CC(C#N)Cc1nccs1 | < 3.92 | < 3.92 | < 3.92 | – |
| CC(c1nccs1)C(C#N)C#N (stereo unspecified) | < 3.92 | < 3.92 | < 3.92 | – |
| COc1ccc2c(c1OC)C(=O)O[C@@H]2[C@H]1c2c(cc3c(c2OC)OCO3)CCN1C [NOSCAPINE] | – | – | 4.10 | – |
| CC(C)(c1nccs1)C(C#N)C#N | < 3.92 | < 3.92 | < 3.92 | – |
| [O-][S+](CCC(F)(Cl)C(F)(F)Cl)c1nc2ccccc2s1 (stereo unspecified) | 4.77 | 4.87 | 4.38 | Activity [7]: Active; Activity [8]: Active; Activity [9]: Active |
| FC(F)=C(F)CCSc1nccs1 | < 3.92 | < 3.92 | < 3.92 | – |
| FC(F)=C(F)CCSc1nc2ccccc2s1 | < 3.92 | < 3.92 | < 3.92 | – |
| FC(F)=C(F)CCSc1ncc(-c2ccncc2)s1 | < 3.92 | < 3.92 | < 3.92 | – |
| FC(F)=C(F)CCSc1ncc(Cl)s1 | < 3.92 | < 3.92 | < 3.92 | – |
| FC(F)=C(F)CCSc1nnc(S)s1 | < 3.92 | < 3.92 | < 3.92 | – |
| [O-][S+](CCC(F)=C(F)F)c1nc2ccccc2o1 (stereo unspecified) | 5.35 | 5.25 | 6.40 | inhibition at 5 µM [10]: 60%; inhibition at 5 µM [11]: 20%; inhibition at 5 µM [12]: 60% |
| O=S(=O)(CCC(F)=C(F)F)c1ccccn1 | < 3.92 | < 3.92 | < 3.92 | – |
| CC(=O)O[C@H]1C(=O)[C@@]2(C)[C@H]([C@H](OC(=O)c3ccccc3)[C@]3(O)C[C@H](OC(=O)[C@H](O)[C@@H](NC(=O)c4ccccc4)c4ccccc4)C(C)=C1C3(C)C)[C@]1(OC(C)=O)CO[C@@H]1C[C@@H]2O [PACLITAXEL] | 7.49 | 7.35 | – | – |

From ChEMBL document CHEMBL3414424, “Fluoroalkane thioheterocyclic derivatives and their antitumor activity” (Eur J Med Chem, 2015)
